Here are results for 19 compounds from PMC4403237 (European journal of medicinal chemistry, 2014).

Usually IC50 stands for the concentration at which inhibition is half-maximal.

Some results are limits rather than exact numbers.

Data set [1] relates to HL-60 human leukemia cell line. The experiment in a line: MTT cell viability assay, HL-60. Format: cell-based. To be noted: HL-60, 48 h, read-out: IC50 HL-60. Summed up: (§1)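 Logarithmically growing cells were used: HL-60 and NCI-H460 in RPMI-1640 with 10% FBS and L-glutamine; Hep3B in DMEM/F12 with 10% FBS; Detroit 551 in DMEM with 10% FBS and L-glutamine. Cells were exposed to a range of test compound concentrations or DMSO vehicle for 48 h at 37 °C, then incubated with MTT (1 mg/mL in PBS) for 2 h. Absorbance was read at 570 nm, corrected at 630 nm.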
For orientation: Formazan colour is commonly taken as a measure of viable cells.

The test system of data set [2] is Hep3B human hepatoma cell line. Briefly: MTT cell viability assay, Hep3B. Format: cell-based. Conditions: 48 h, read-out: IC50 Hep3B. Put shortly: as §1
In data set [3] the test system is NCI-H460 non-small cell lung cancer cell line. The experiment in a line: MTT cell viability assay, NCI-H460. The format is cell-based. To be noted: Homo sapiens, NCI-H460, 48 h, read-out: IC50 NCI-H460. Summed up:
as §1

Data set [4] concerns Detroit 551 human skin fibroblast cell line. The experiment in a line: MTT cell viability assay, Detroit 551. Format: cell-based. Conditions: Detroit 551, 48 h, read-out: IC50 Detroit551. Put shortly: as §1
For data set [5], the system named is NCI-60 human cancer cell line panel. Briefly: NCI-60 human cancer cell line panel screen. The format is cell-based. To be noted: NCI-60 panel mean.
For another data set, the system named is K562 leukemia. Briefly: NCI-60 screen, K562. Format: cell-based, human.
A further data set concerns SR leukemia. Briefly: NCI-60 screen, SR. The format is cell-based, human.
The subject of data set [6] is NCI-H522 non-small cell lung cancer. Briefly: NCI-60 screen, NCI-H522. To be noted: NCI-522 non-small cell lung cancer. The format is cell-based, human.
A further data set concerns SW-620 colon cancer. Briefly: NCI-60 screen, SW-620. Format: cell-based, human.
The next data set deals with M14 melanoma. Briefly: NCI-60 screen, M14. The format is cell-based, human.
In another data set the test system is MDA-MB-435 melanoma. Briefly: NCI-60 screen, MDA-MB-435. Format: cell-based, human.
In data set [7] the test system is Hep3B cells. The experiment in a line: Cell cycle distribution by flow cytometry in Hep3B cells. The format is cell-based, human. To be noted: 24 h. Put shortly:
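Hep3B cells were treated for 24 h with DMSO vehicle, test compound at 0.1, 0.3, 1 or 3 μM, or 1 μM reference antimitotics (vinblastine, colchicine, paclitaxel). Cells were stained with propidium iodide and analysed by flow cytometry. Data are mean ± SEM of three independent experiments.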

The test system of data set [8] is Hep3B cells. Briefly: Western blot of caspase and PARP cleavage in Hep3B cells. Format: cell-based, human. To be noted: 48 h treatment. On the technique in general: Immunoblotting shows a protein as a band on a membrane.
Data set [9] concerns Hep3B cells. The experiment in a line: In vivo. Format: cell-based, human. To be noted: 1 μM, 24 h. Put shortly: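 Hep3B cells were treated for 24 h with DMSO vehicle, 1 μM test compound, or 1 μM reference antimitotics. Cells were washed in ice-cold PBS and lysed 5 min at 37 °C in hypotonic buffer (20 mM Tris-HCl pH 6.8, MgCl2, EGTA, 0.5% IGEPAL, protease inhibitors), then spun 15,000 ×g for 10 min at 25 °C. Supernatant (soluble) and sonicated pellet (polymerized) fractions were western-blotted for α-tubulin, β-tubulin and β-actin.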

A further data set relates to Hep3B xenograft. The experiment in a line: Hep3B xenograft nude mice model. The format is in vivo, Balb/c nude mice. Put shortly:
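Male Balb/c nude mice (4–6 weeks, 18–20 g, SPF) received 2 × 10^6 Hep3B cells s.c. in the right flank. At tumor volume >100 mm3 (day 0), mice were grouped (n = 8). The water-soluble phosphate prodrug was given i.v. at 10, 20 or 40 mg/kg, five days/week for 3 weeks; doxorubicin i.v. served as reference. Tumor size (length × width² × 0.5) and body weight were recorded every 7 days to day 21; T/C was calculated.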

As for `COc1cccc(-c2cc(=O)c3c(C)ccnc3[nH]2)c1` [6a, 2-(3-Methoxyphenyl)-5-methyl-1,8-naphthyridin-4(1H)-one], the IC50 is 30 nM in data set [1], 130 nM in data set [2], 180 nM in data set [3] and greater than 5000 nM in data set [4].

On to `COc1cccc(-c2cc(=O)c3cc(C)cnc3[nH]2)c1` [6b, 2-(3-Methoxyphenyl)-6-methyl-1,8-naphthyridin-4(1H)-one], for which the IC50 in [1] was 60 nM; in data set [2], 120 nM; in data set [3], 140 nM; in [4], greater than 2500 nM.

For the compound `COc1cccc(-c2cc(=O)c3c(C)cc(C)nc3[nH]2)c1` [6c, 2-(3-Methoxyphenyl)-5,7-dimethyl-1,8-naphthyridin-4(1H)-one], the concentration for half-maximal inhibition (IC50) is 330 nM in data set [1], 730 nM in [2], 750 nM in data set [3] and greater than 50000 nM in data set [4].

In the case of `COc1cccc(-c2cc(=O)c3cc(Cl)cnc3[nH]2)c1` [6d, 6-Chloro-2-(3-methoxyphenyl)-1,8-naphthyridin-4(1H)-one], the concentration for half-maximal inhibition (IC50) was 30 nM in data set [1], 100 nM in data set [2], 100 nM in data set [3] and greater than 50000 nM in [4].

As to `COc1cccc(-c2cc(=O)c3cc(F)cnc3[nH]2)c1` [6e, 6-Fluoro-2-(3-methoxyphenyl)-1,8-naphthyridin-4(1H)-one], the IC50 in data set [1] is 70 nM; in data set [2] it was 200 nM; in data set [3], 240 nM; in data set [4], greater than 5000 nM.

For `COc1cnc2[nH]c(-c3cccc(F)c3)cc(=O)c2c1` [6g, 2-(3-Fluorophenyl)-6-methoxy-1,8-naphthyridin-4(1H)-one], the IC50 in [1] was 20 nM; in data set [2], 20 nM; in data set [3], 50 nM; in [4], greater than 10000 nM.

In the case of `COc1cnc2[nH]c(-c3cccc4ccccc34)cc(=O)c2c1` [6h, 6-Methoxy-2-(naphthalen-1-yl)-1,8-naphthyridin-4(1H)-one], the IC50 in data set [1] was 40 nM; in data set [2], 50 nM; in [3], 850 nM; in data set [4], greater than 25000 nM.

Turning to `COc1cnc2[nH]c(-c3csc4ccccc34)cc(=O)c2c1` [6i, 2-(Benzo[b]thiophen-3-yl)-6-methoxy-1,8-naphthyridin-4(1H)-one], the half-maximal inhibitory concentration (IC50) in data set [1] was 40 nM; in data set [2], 90 nM; in [3], 160 nM; in data set [4], greater than 10000 nM.

Take `Cc1ccnc2[nH]c(-c3cccc(O)c3)cc(=O)c12` [7a, 2-(3-Hydroxyphenyl)-5-methyl-1,8-naphthyridin-4(1H)-one]: the IC50 in data set [1] is 30 nM; in data set [2] it was 170 nM; in [3] it was 200 nM; in data set [4] it was greater than 50000 nM. In addition, in data set [5], the “average logGI50 (MID)” value is on record as −6.30. The logGI50 entry (in the data set with K562 leukemia; in the data set with SR leukemia; in data set [6]; in the data set with SW-620 colon cancer; in the data set on M14 melanoma; with MDA-MB-435 melanoma) was “less than −7.00” in each case. Besides, the “cell population at G2/M phase” value in the data set with Hep3B cells [7] (0.1-3 μM) is given as “significant cell population accumulation at G2/M phase in a concentration-dependent manner”. Besides, the sub-G1 phase population result in the data set on Hep3B cells [7] is reported as “predominant increase in sub-G1 phase”. The “cleavage of caspases and PARP” value in the data set on Hep3B cells [8] is “concentration-dependent increase in the cleavage of caspase-8, -9, -3, and PARP”. Besides, the “tubulin content in cytoskeleton (polymerized) fraction” value in the data set on Hep3B cells [9] is “decreased both α-tubulin and β-tubulin contents in the cytoskeleton fraction”.

`Cc1cnc2[nH]c(-c3cccc(O)c3)cc(=O)c2c1` [7b, 2-(3-Hydroxyphenyl)-6-methyl-1,8-naphthyridin-4(1H)-one]: the IC50 in data set [1] was 80 nM; in [2], 440 nM; in data set [3] it was 450 nM; in data set [4], greater than 2500 nM.

Take `Cc1cc(C)c2c(=O)cc(-c3cccc(O)c3)[nH]c2n1` [7c, 2-(3-Hydroxyphenyl)-5,7-dimethyl-1,8-naphthyridin-4(1H)-one]: the IC50 in data set [1] was 290 nM; in data set [2] it was 680 nM; in data set [3] it was 1300 nM; in data set [4], greater than 100000 nM.

In the case of `O=c1cc(-c2cccc(O)c2)[nH]c2ncc(Cl)cc12` [7d, 6-Chloro-2-(3-hydroxyphenyl)-1,8-naphthyridin-4(1H)-one], the IC50 is 110 nM in [1], 340 nM in [2], 200 nM in data set [3] and greater than 100000 nM in data set [4].

Consider `O=c1cc(-c2cccc(O)c2)[nH]c2ncc(F)cc12` [7e, 6-Fluoro-2-(3-hydroxyphenyl)-1,8-naphthyridin-4(1H)-one], for which the concentration for half-maximal inhibition (IC50) in data set [1] is 140 nM; in data set [2], 380 nM; in data set [3] it was 700 nM; in [4], greater than 100000 nM.

For `O=c1cc(-c2cccc(F)c2)[nH]c2nccc(O)c12` [7f, 2-(3-Fluorophenyl)-5-hydroxy-1,8-naphthyridin-4(1H)-one], the half-maximal inhibitory concentration (IC50) in [1] was 820 nM; in data set [2], 1820 nM; in data set [3] it was 2480 nM; in [4], greater than 100000 nM.

With `O=c1cc(-c2cccc(F)c2)[nH]c2ncc(O)cc12` [7g, 2-(3-Fluorophenyl)-6-hydroxy-1,8-naphthyridin-4(1H)-one], the 50% inhibitory concentration (IC50) in data set [1] is 80 nM; in data set [2], 160 nM; in [3], 860 nM; in data set [4], greater than 100000 nM.

Turning to `O=c1cc(-c2cccc3ccccc23)[nH]c2ncc(O)cc12` [7h, 6-Hydroxy-2-(naphthalen-1-yl)-1,8-naphthyridin-4(1H)-one], the IC50 in data set [1] is 480 nM; in data set [2], 460 nM; in data set [3] it was 1340 nM; in [4], greater than 100000 nM.

With `O=c1cc(-c2csc3ccccc23)[nH]c2ncc(O)cc12` [7i, 2-(Benzo[b]thiophen-3-yl)-6-hydroxy-1,8-naphthyridin-4(1H)-one], the 50% inhibitory concentration (IC50) in data set [1] stood at 570 nM; in data set [2], 1070 nM; in data set [3], 390 nM; in data set [4] it was 10000 nM.

Consider `CC(=O)O[C@H]1C(=O)[C@@]2(C)[C@H]([C@H](OC(=O)c3ccccc3)[C@]3(O)C[C@H](OC(=O)[C@H](O)[C@@H](NC(=O)c4ccccc4)c4ccccc4)C(C)=C1C3(C)C)[C@]1(OC(C)=O)CO[C@@H]1C[C@@H]2O` [Taxol, reference compound], for which the 50% inhibitory concentration (IC50) worked out at 2 nM in [1], 500 nM in [2] and 5 nM in data set [3].

On to `Cc1ccnc2[nH]c(-c3cccc(OP(=O)(O)O)c3)cc(=O)c12` [compound 11, 3-(5-Methyl-4-oxo-1,4-dihydro-1,8-naphthyridin-2-yl)phenyl dihydrogen phosphate], for which, in the data set with Hep3B xenograft (i.v. 20 mg/kg), the “Hep3B inhibitory activity compared with doxorubicin” value is “exceeded that of 5 mg/kg doxorubicin”. For the same compound, in the data set with Hep3B xenograft (i.v. 40 mg/kg), the Hep3B tumor weight is 78.6 % of the control. Also, the body weight changes result in the data set on Hep3B xenograft (i.v. 10, 20, 40 mg/kg, during antitumor evaluation) is “no significant body weight changes”. Further, the “inhibition of Hep3B tumor growth” value with Hep3B xenograft (i.v. 10, 20 and 40 mg/kg/day, five days per week, three weeks) was “dose- and time-dependent inhibition of Hep3B tumor growth”.
